# GASC1 inh: inhibitors of human demethylase GASC-1 KDM4C | Q9H3R0 | 96,000 tested, 0.15% active | GST-KDM4C 2-372, H3K9me3 peptide, LANCE TR-FRET | inhibition, % at 12.5 µM;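 active = mean replicate inhibition above about 25%, with at least 55% of replicates also reaching it, limit read from the data, passing the limit was not always enough; inconclusive = only one of those two conditions met; inactive = neither condition met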
# Target sequence (Q9H3R0 2-372 limits assumed): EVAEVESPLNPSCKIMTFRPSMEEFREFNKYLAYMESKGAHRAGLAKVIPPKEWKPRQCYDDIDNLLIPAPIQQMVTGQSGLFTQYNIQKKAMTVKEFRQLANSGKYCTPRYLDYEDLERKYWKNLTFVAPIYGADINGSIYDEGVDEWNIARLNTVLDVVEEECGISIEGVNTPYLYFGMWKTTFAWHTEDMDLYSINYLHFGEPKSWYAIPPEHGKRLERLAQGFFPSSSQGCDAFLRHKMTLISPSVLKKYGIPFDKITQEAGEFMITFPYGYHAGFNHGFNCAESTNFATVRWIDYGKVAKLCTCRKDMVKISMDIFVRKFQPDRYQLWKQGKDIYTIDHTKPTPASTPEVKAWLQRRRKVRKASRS
#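 Test system: N-terminal GST-fused human GASC-1 (KDM4C) fragment, residues 2-372; quantity: GASC-1 enzyme at 10 nM final in reaction; dosing: single dose; schedule: 30 min demethylation and 1 h detection at room temperature; signal: LANCE TR-FRET, excitation 340 nm, emissions 618 and 671 nm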
# T cruzi growth-1: inhibitors of T. cruzi proliferation; 77,000 tested, 5.9% active; T. cruzi beta-gal in NIH3T3, GalScreen luminescence, 90 h; AID 624255; inhibition, % at 8.34 µM;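 active = mean inhibition above about 93%, with at least 55% of replicates each passing it, limit read from the data, passing the limit was not always enough; inconclusive = only one of those two conditions holds; inactive = neither condition holds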
# IDH1 R132H inh: blocks human IDH1 R132H reductase activity. O75874. diaphorase/resazurin fluorescence, 60 min. inhibition, % at 10 µM. 70,000 tested, 0.18% active. AID 624101; in the data active = inhibition above about 34%; inconclusive = no clear call, values can overlap the other calls; inactive = below about 11%;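 note: 0% = DMSO and 100% = no enzyme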
# T cruzi growth-2: Trypanosoma cruzi proliferation inhibition; shares compounds with T cruzi growth-1; T. cruzi beta-gal in NIH3T3, GalScreen luminescence, 90 h; inhibition, % at 8.35 µM; 5,600 tested, 72% active; AID 651739;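 active = mean replicate inhibition above about 95% and at least 55% of replicates individually reaching it, limit read from the data; inconclusive = only one of the two criteria is met; inactive = neither criterion is met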
# T cruzi growth-3: Trypanosoma cruzi proliferation inhibition; shares compounds with T cruzi growth-1; T. cruzi beta-gal in NIH3T3, GalScreen luminescence, 90 h; inhibition, % at 2.09 µM; 5,600 tested, 21% active;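 active = mean inhibition above about 95%, with at least 55% of replicates also reaching it, limit read from the data; inconclusive = meets just one of the two conditions; inactive = meets neither condition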;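 note: plate controls were neutral control median for no effect and positive control median for full effect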
# NIH3T3 tox: kills mouse NIH/3T3 fibroblasts; shares compounds with T cruzi growth-1; NIH/3T3 viability, CellTiter-Glo ATP luminescence, 90 h; cytotoxicity (signal decrease), % at 8.35 µM; 5,600 tested, 14% active; AID 651742;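 active = mean signal decrease across replicates above about 35% based on untreated-well scatter, with enough replicates individually passing, limit read from the data; inconclusive = no rule stated though some were filed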;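 note: 0% = median of neutral control wells and 100% = median of positive control wells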
# NIH3T3 tox 2: kills mouse NIH/3T3 fibroblasts; inhibition, % at 24.9 µM; AID 651744; shares compounds with T cruzi growth-1; NIH/3T3 viability, CellTiter-Glo ATP luminescence, 90 h; 5,600 tested, 56% active;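 active = mean loss of cell viability signal at or above a set limit, and enough replicates individually reaching it; inconclusive = meets only the mean limit or only the replicate share; inactive = meets neither condition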;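 note: 0% = median of neutral control wells and 100% = median of positive control wells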
# Active calls of the source: *; ? = inconclusive; · = no result given. This excerpt belongs to a sample that is enriched for hits.
SMILES,GASC1 inh,T cruzi growth-1,IDH1 R132H inh,T cruzi growth-2,T cruzi growth-3,NIH3T3 tox,NIH3T3 tox 2
Cc1ccc(S(=O)(=O)Nc2ccc3c(c2)C(=O)N([C@H](C)CO)C[C@H](C)[C@H](CN(C)C(=O)Nc2ccc(F)cc2)OCCCC[C@@H](C)O3)cc1,0,21,1,·,·,·,·
O=C(NCc1cccnc1)c1ccc2c(c1)C(=O)N(CC1CCCO1)C2=O (centres undefined),·,·,0,·,·,·,·
COc1cccc(S(=O)(=O)N(C)C[C@H]2Oc3cc(C#CCC(C)C)ccc3S(=O)(=O)N([C@H](C)CO)C[C@H]2C)c1,0,?,0,97*,115*,29,74*
CCCCCC1OC2=C(C(=O)N(OC)C2CSCC(O)C(=O)O)C(O)C1(C)O (centres undefined),·,·,0,·,·,·,·
COC1CC(OC(O)C(O)C(O)C(O)C(O)CO)c2c(cc3cc(C)oc(=O)c3c2O)OC1=O (centres undefined),·,·,0,·,·,·,·
COc1ccc(NC(=O)Nc2ccc3c(c2)CC(=O)N([C@H](C)CO)C[C@@H](C)[C@@H](CN(C)Cc2ccc(C(=O)O)cc2)O3)cc1,1,15,·,·,·,·,·
CS(=O)(=O)N1[C@H](CO)[C@H](c2ccc(C#Cc3cccc(F)c3)cc2)[C@@H]1C#N,-2,89,·,·,·,·,·
C[C@@H]1CN([C@H](C)CO)C(=O)c2cc(NS(=O)(=O)c3ccc(F)cc3)ccc2O[C@@H](C)CCCCO[C@@H]1CN(C)S(=O)(=O)c1ccccc1,0,43,-1,·,·,·,·
C[C@@H]1CN([C@@H](C)CO)C(=O)CCCn2nncc2CO[C@@H]1CN(C)Cc1ccc(C(=O)Nc2ccccc2N)cc1,0,82,·,·,·,·,·
C[C@H](CO)N1C[C@H](C)[C@@H](CN(C)Cc2ccccn2)Oc2cc(-c3ccccc3)ccc2S1(=O)=O,1,51,·,·,·,·,·
Cc1ccc(Cl)cc1NC(=O)C(C)n1nc(C)c([N+](=O)[O-])c1C (centres undefined),·,·,0,·,·,·,·
CCS(=O)(=O)N1CCCCN2[C@H](CO)[C@H](c3ccc(-c4cccc(C#N)c4)cc3)[C@@H]2C1,-1,91,·,·,·,·,·
Cc1cc(C(=O)CSc2ncn[nH]2)c(C)n1-c1cc(Cl)ccc1Cl,·,·,3,·,·,·,·
COc1ccc(NC(=O)N2CCCCN3[C@H](CO)[C@@H](c4ccc(C#CCC(C)C)cc4)[C@@H]3C2)cc1,0,105*,·,106*,56,39*,104*
Cc1cccc(-c2ccc([C@@H]3[C@@H](CO)N4CCCCN(S(=O)(=O)c5ccccc5C)C[C@H]34)cc2)c1,-2,81,·,·,·,·,·
Cn1cccc1CNCCCN1CCOCC1,·,·,0,·,·,·,·
N#C[C@H]1[C@@H](c2ccccc2)[C@@H](CO)N1S(=O)(=O)c1ccc(-c2ccccc2)cc1,2,96*,·,102*,77,10,23
CNC[C@@H]1Oc2ncc(C#CCC3CCCC3)cc2C(=O)N([C@H](C)CO)C[C@H]1C,0,?,-1,109*,?,-2,106*
O=C(Nc1nccs1)[C@H]1[C@H](CO)[C@H]2Cn3c(ccc(-c4cccnc4)c3=O)[C@H]2N1CC1CC1,2,·,·,·,·,·,·
CCCC#Cc1ccc2c(c1)O[C@H](CN(C)C(=O)CC1CC1)[C@@H](C)CN([C@H](C)CO)S2(=O)=O,2,101*,0,108*,48,4,20
Cc1ccc(C)c(NC(=O)CSc2nnc(-c3ccncc3)n2-c2ccc(F)cc2)c1,·,·,0,·,·,·,·
CCCC1=CC(=O)C(O)C1O (centres undefined),·,·,0,·,·,·,·
C/C=C(C)\C=N\NC(=O)CCCCC(=O)NO,·,·,1,·,·,·,·
COC(=O)CCCCCCC(=O)N/N=C/c1cc2c(cc1Br)OCO2,·,·,0,·,·,·,·
O=C(Nc1ccccc1)N1CCCCN2[C@H](CO)[C@@H](c3ccc(-c4ccccc4)cc3)[C@@H]2C1,-1,?,·,109*,94,-8,104*
SMILES,GASC1 inh,T cruzi growth-1,IDH1 R132H inh,T cruzi growth-2,T cruzi growth-3,NIH3T3 tox,NIH3T3 tox 2
C[C@H]1CCCCO[C@H](CN(C)C(=O)C2CCCCC2)[C@@H](C)CN([C@@H](C)CO)C(=O)c2cc(NS(=O)(=O)c3ccc(Cl)cc3)ccc2O1,-1,?,·,104*,76,-37,99*
CC=Cc1ccc2n(c1=O)C[C@H]1[C@H](CO)[C@@H](C(=O)NCCc3ccccc3)[C@@H]2N1C (mixture of isomers),-1,-23,·,·,·,·,·
O=C(O)CCCCCCC(=O)N/N=C/c1ccccc1O,·,·,0,·,·,·,·
C[C@@H]1CN([C@@H](C)CO)C(=O)c2cccc(NC(=O)Nc3ccc(C(F)(F)F)cc3)c2O[C@@H]1CN(C)C(=O)Nc1ccc(F)cc1,·,74,0,·,·,·,·
C=CC(C)(CC/C=C(\C)C(=O)O)O[C@@H]1O[C@H](C)[C@@H](O)[C@H](O)[C@H]1O (some centres undefined),·,·,0,·,·,·,·
Cc1ccc(S(=O)(=O)N2C[C@@H](O)COC[C@H]3O[C@@H](CC(=O)N[C@@H]4CCN(Cc5ccccc5)C4)CC[C@@H]32)cc1,0,98*,·,82,73,-16,-41
O=C(CN1C(=O)c2ccccc2S1(=O)=O)Nc1ccccc1Br,·,·,0,·,·,·,·
C[C@@H]1CN([C@H](C)CO)C(=O)c2cccc(NC(=O)c3ccncc3)c2O[C@H]1CN(C)CC1CC1,1,48,1,·,·,·,·
C[C@@H]1CCCCO[C@@H](CN(C)C(=O)Nc2cccc3ccccc23)[C@@H](C)CN([C@H](C)CO)C(=O)c2cc(NS(=O)(=O)c3cccs3)ccc2O1,-1,86,·,·,·,·,·
N#C[C@H]1[C@H](c2ccccc2)[C@@H](CO)N1S(=O)(=O)c1cccc(F)c1,-1,45,·,·,·,·,·
C[C@@H]1CN([C@H](C)CO)S(=O)(=O)c2ccc(C#CCN(C)C)cc2O[C@@H]1CN(C)Cc1ccccc1F,2,27,0,·,·,·,·
COc1cccc(C#Cc2ccc([C@@H]3[C@@H](C#N)N(C(=O)C4CC4)[C@H]3CO)cc2)c1,-2,91,·,·,·,·,·
O=S(=O)(c1cccs1)N1CCCCN2[C@@H](CO)[C@@H](c3ccc(/C=C/c4ccccc4)cc3)[C@@H]2C1,0,74,·,·,·,·,·
NC(=O)CSc1nnc(-c2ccncc2)n1-c1cccc(C(F)(F)F)c1,·,·,3,·,·,·,·
CC(C)=CCC[C@@H](C)C/C=N/NC(=O)CCCCCC(=O)O,·,·,0,·,·,·,·
CC(C)CC#Cc1ccc2c(c1)O[C@@H](CN(C)C(=O)NC1CCCC1)[C@@H](C)CN([C@H](C)CO)S2(=O)=O,-2,119*,-2,106*,94,-3,102*

# Source: PubChem BioAssay (Broad Institute)
